The values below come from ChEMBL document CHEMBL1145788, “Synthesis of ethyl 5-phenyl-6-oxa-1-azabicyclo[3.1.0]hexane-2-carboxylate derivatives and evaluation of their antimalarial activities” (J Med Chem, 2003).

For test [1], the system named is Mycobacterium tuberculosis. The test is described as follows: Growth inhibitory activity against Mycobacterium tuberculosis H37R. The format is functional. Summed up:
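M. tuberculosis H37Ra growth inhibition measured by microplate Alamar Blue assay (MABA); read-out as MIC; isoniazid and kanamycin sulfate run as reference drugs.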

For test [2], the system named is Plasmodium falciparum. The test is described as follows: In vitro antimalarial activity against multidrug-resistant Plasmodium falciparum K1; Not active. The format is functional, organism-based. Summed up:
(§1)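 Cultured P. falciparum K1 (multidrug-resistant) tested by microculture radioisotope technique (Desjardins); growth measured as [3H]hypoxanthine uptake; EC50 taken as the concentration giving 50% reduction in parasite growth; chloroquine diphosphate and artemisinin as standards.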

The subject of a further test is Vero. The test is described as follows: Cytotoxicity against african green monkey kidney fibroblast (vero cell) at a concentration less than 50 ug/mL; Inactive. The format is functional, cell-based. As to conditions: Chlorocebus sabaeus.
Test [3] deals with Plasmodium falciparum. Put plainly: In vitro antimalarial activity against multidrug-resistant Plasmodium falciparum K1. Type of test: functional, organism-based. Summed up:
as §1

Test [4] in a line: Cytotoxicity against african green monkey kidney fibroblast (vero cell). The format is functional, cell-based. The following applies: Chlorocebus sabaeus. Summed up:
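Vero (African green monkey kidney fibroblast) cytotoxicity run by the colorimetric method of Skehan and co-workers.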

A word on the MIC: it is the lowest concentration that inhibits growth of the organism. For orientation: EC50 means the concentration that produces a half-maximal response. In general, IC50 refers to the point on the concentration scale where inhibition reaches its midpoint.

Molecules are shown by their SMILES. Converted amounts (≈) assume the structure as drawn. The source made the active and inactive calls. No cut-off for these calls is given here.

For the molecule `CCCC[C@@]1(C(=O)OCC)CC[C@@]2(c3ccccc3)O[N@@]12`, the lowest concentration to inhibit growth in test [1] (MIC) was 100 µg/mL (≈ 346 µM). Further, the IA result in the test with Plasmodium falciparum [2] and with Vero was “inactive” in each case.

Consider `CCCC[C@]1(C(=O)OCC)CC[C@@]2(c3ccccc3)O[N@@]12`, for which the MIC in test [1] was 100 µg/mL (≈ 346 µM). Besides, the EC50 in the test with Plasmodium falciparum [3] is 2.4 µg/mL (≈ 8.29 µM). Moreover, in the test with Vero, the IA result is “inactive”.

In the test with Plasmodium falciparum [3], `C=CCC[C@]1(C(=O)OCC)CC[C@@]2(c3ccccc3)O[N@@]12` had an EC50 of 44.2 µg/mL (≈ 154 µM).

Turning to `CCOC(=O)[C@@]1(CCCc2ccccc2)CC[C@@]2(c3ccccc3)O[N@@]12`, in test [1], the MIC came out at 200 µg/mL (≈ 569 µM). The same molecule had an EC50 with Plasmodium falciparum [3] of 2.9 µg/mL (≈ 8.25 µM). The IA entry in the test with Vero is “inactive”.

`CCCCC[C@]1(C(=O)OCC)CC[C@@]2(c3ccccc3)O[N@@]12`: 100 µg/mL (≈ 330 µM) was the least that counted as inhibitory in test [1] (MIC). Further, it took 3.1 µg/mL (≈ 10.2 µM) to reach a half-maximal effect in the test with Plasmodium falciparum [3] (EC50). The IA entry in the test with Vero was “inactive”.

Regarding `C[C@@H]1CC[C@H]2[C@@H](C)C(=O)O[C@@H]3O[C@@]4(C)CC[C@@H]1[C@]32OO4` [ARTEMISININ], the response with Plasmodium falciparum [3] was half-maximal at 0.0011 µg/mL (≈ 0.0039 µM) (EC50).

For `Cc1c2ccncc2c(C)c2c1[nH]c1ccccc12` [ELLIPTECINE], the half-maximal inhibitory concentration (IC50) in test [4] came out at 1 µg/mL (≈ 4.06 µM).

`CCC[C@]1(C(=O)OCC)CC[C@@]2(c3ccccc3)O[N@@]12` came in with an MIC in test [1] of 100 µg/mL (≈ 363 µM). The molecule also came in with an EC50 in the test with Plasmodium falciparum [3] of 21.7 µg/mL (≈ 78.8 µM). Also, the IC50 in test [4] came out at 28.9 µg/mL (≈ 105 µM).

The molecule `CCOC(=O)[C@@]1(C)CC[C@@]2(c3ccccc3)O[N@]21` came in with an MIC in test [1] of 200 µg/mL (≈ 809 µM). Further, the EC50 with Plasmodium falciparum [3] was 4.6 µg/mL (≈ 18.6 µM). The molecule also registered an IC50 in test [4] above 50 µg/mL.

In test [1], `CCOC(=O)[C@]1(C)CC[C@@]2(c3ccccc3)O[N@@]12` registered an MIC of 200 µg/mL (≈ 809 µM). Besides, the IC50 in test [4] was above 50 µg/mL.

Take `CCCCC[C@@]1(C(=O)OCC)CC[C@@]2(c3ccccc3)O[N@@]12`: in test [1], the MIC turned out to be 100 µg/mL (≈ 330 µM). Further, the IA entry with Plasmodium falciparum [2] is “inactive”. The IC50 in test [4] was above 50 µg/mL.

Take `CCC[C@@]1(C(=O)OCC)CC[C@@]2(c3ccccc3)O[N@@]12`: 100 µg/mL (≈ 363 µM) was the least that counted as inhibitory in test [1] (MIC). Also, the IC50 in test [4] was above 50 µg/mL.

Molecule `CCOC(=O)[C@@]1(C2C[C@H]2C(=O)OC)CC[C@@]2(c3ccccc3)O[N@]21` (stereo partly specified) came in with an MIC in test [1] of 100 µg/mL (≈ 302 µM). In addition, the 50% effective concentration (EC50) in the test with Plasmodium falciparum [3] is 15.9 µg/mL (≈ 48 µM). For the same molecule, in test [4], the IC50 stood at 43.4 µg/mL (≈ 131 µM).

For the molecule `C=CCCC[C@]1(C(=O)OCC)CC[C@@]2(c3ccccc3)O[N@@]12`, the EC50 with Plasmodium falciparum [3] was found to be 13.9 µg/mL (≈ 46.1 µM).

`CCOC(=O)[C@]1(CCC2OCCO2)CC[C@@]2(c3ccccc3)O[N@@]12`: in the test with Plasmodium falciparum [2], the IA result was “inactive”. This molecule also yielded an IC50 in test [4] above 50 µg/mL.

In turn, `CCOC(=O)[C@]1(C2C[C@H]2C(=O)OC)CC[C@@]2(c3ccccc3)O[N@]21` (stereo partly specified) returned an MIC in test [1] of 200 µg/mL (≈ 604 µM). The IA entry in the test on Plasmodium falciparum [2] was “inactive”. In addition, the IC50 in test [4] was above 50 µg/mL.

Turning to `CCN(CC)CCCC(C)Nc1ccnc2cc(Cl)ccc12.O=P(O)(O)O.O=P(O)(O)O` (stereo unspecified) [CHLOROQUINE PHOSPHATE], the EC50 in the test with Plasmodium falciparum [3] was found to be 0.16 µg/mL.

Molecule `CCOC(=O)[C@]1(CCCc2ccccc2)CC[C@@]2(c3ccccc3)O[N@@]12` came in with an MIC in test [1] of 25 µg/mL (≈ 71.1 µM). In addition, the IA result with Plasmodium falciparum [2] is “inactive”. Also, in test [4], the IC50 was above 50 µg/mL.

With `CCOC(=O)[C@@]1(CCC2OCCO2)CC[C@@]2(c3ccccc3)O[N@@]12`, the MIC in test [1] turned out to be 200 µg/mL (≈ 600 µM). In the test on Plasmodium falciparum [3], this molecule came in with a concentration for a half-maximal effect (EC50) of 14.7 µg/mL (≈ 44.1 µM). For the same molecule, the IC50 in test [4] was above 50 µg/mL.

Consider `CCOC(=O)[C@@]1(CCC=C(C)C)CC[C@@]2(c3ccccc3)O[N@@]12`, for which the concentration for a half-maximal effect (EC50) in the test with Plasmodium falciparum [3] was 21.9 µg/mL (≈ 69.4 µM).

For the molecule `NNC(=O)c1ccncc1` [ISONIAZID], the MIC in test [1] came to 0.05 µg/mL (≈ 0.365 µM).
